Data as given in article PMC6500731 (Clinical cancer research : an official journal of the …, 2018).

Experiments:
[1] = target: eIF4A1 (Homo sapiens, UniProt P60842); assay: Malachite green ATP hydrolysis assay, wildtype eIF4A1; format: biochemical
Method in brief: (§1)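 Malachite green ATPase run at 37 °C for 1 h. eIF4A1 wild-type, K82R (500 nM) or K238E (500 nM) in 20 mM MES-NaOH pH 6.0, 100 mM potassium acetate, 2.5 mM MgCl2, 1% glycerol, 1 mM DTT. ATP gradient 0–2 mM. Aliquot mixed with 9.3 µM malachite green, 53 mM ammonium molybdate, 1 M HCl, 0.04% Tween 20. Mean ± SEM, n=3.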

[2] = target: eIF4A1-K82R (Homo sapiens, UniProt P60842, K82R); assay: Malachite green ATP hydrolysis assay, eIF4A1-K82R mutant; format: biochemical
Method in brief: as §1

[3] = target: eIF4A1-K238E (Homo sapiens, UniProt P60842, K238E); assay: Malachite green ATP hydrolysis assay, eIF4A1-K238E mutant; format: biochemical
Method in brief: as §1

[4] = target: bacterial chaperonin GroEL (Escherichia coli, UniProt P0A6F5); assay: Malachite green ATP hydrolysis counter-screen, GroEL; format: biochemical
[5] = target: human chaperone HSP70 (Homo sapiens, UniProt P0DMV8); assay: Malachite green ATP hydrolysis counter-screen, HSP70; format: biochemical
[6] = target: p97 (Homo sapiens, UniProt P55072); assay: Malachite green ATP hydrolysis counter-screen, p97; format: biochemical
[7] = target: DDX3 (Homo sapiens, UniProt O00571); assay: Malachite green ATP hydrolysis counter-screen, DDX3; format: biochemical
[8] = target: DDX17 (Homo sapiens, UniProt Q92841); assay: Malachite green ATP hydrolysis counter-screen, DDX17; format: biochemical
[9] = target: eIF4A1 helicase activity (Homo sapiens, UniProt P60842); assay: Fluorescence-based helicase assay; format: biochemical; details: cell-free, RNA unwinding de-quenching
[10] = system: Non-Hodgkin Lymphoma cell lines; assay: Viability assay; format: cell-based
[11] = system: Harvard/Wellcome cancer cell line collection; assay: Growth inhibition screen, Harvard/Wellcome cell line collection; format: cell-based; details: 344/924 cell lines
[12] = system: DLBCL cell lines; assay: Proliferation assay; format: cell-based; details: three DLBCL cell lines, single elatol treatment
Method in brief: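 Three DLBCL lines seeded on day 0 and given a single dose of DMSO vehicle or test compound at indicated concentrations. Viable cells counted daily by trypan blue exclusion. Mean ± SEM, n=3.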

[13] = system: DLBCL cell lines; assay: Apoptosis assay; format: cell-based
Method in brief: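 Flow-cytometric cell death: DLBCL cell lines treated as indicated for 24 h, alone or combined with the PERK inhibitor GSK2606414 or with 200 nM ISRIB. Cells washed once in ice-cold PBS, then co-stained with PE-Annexin V and 7-aminoactinomycin D. Mean ± SEM, n=3 biological replicates; unpaired two-tailed t-tests.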

[14] = system: normal human peripheral-blood mononuclear cells; assay: Potency against normal peripheral-blood mononuclear cells; format: cell-based; details: Fig. S1B
[15] = system: protein synthesis in DLBCL cells; assay: O-propargyl puromycin; format: cell-based; details: concentrations relative to LD50, 4, 16 or 24 hours
Method in brief: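 DLBCL cells treated 4, 16 or 24 h with test compound, silvestrol or carboplatin, at concentrations scaled to each agent's LD50. Cells pulsed with O-propargyl puromycin, washed twice in PBS and click-labelled with Alexa-488 azide. Flow cytometry gave mean fluorescence on live-gated cells, normalised to DMSO. Mean ± SEM, n=3; unpaired two-tailed t-tests with Benjamini–Krieger–Yekutieli correction.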

[16] = system: OCI-Ly3 cells; assay: Polysome profiling; format: cell-based; details: OCI-Ly3, 2 μM elatol
[17] = system: OCI-Ly3; assay: Protein; format: cell-based; details: OCI-Ly3, Fig. S3D
[18] = system: SNU-398; assay: Viability assay in SNU-398 cells; format: cell-based
[19] = system: SNU-398; assay: Western blot in SNU-398 cells; format: cell-based; details: 16 hours
[20] = Tolerability in non-tumor bearing SCID mice; format: in vivo; details: for tolerability: non-tumor bearing SCID mice
Method in brief: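 Non-tumor-bearing female SCID mice, 8–10 weeks old, dosed i.p. daily for 5 days at 10, 20 or 30 mg/kg and monitored for weight and activity. Complete blood counts (white blood cells, hemoglobin, platelets) measured on a Hemavet950. For 20 mg/kg: mean ± SEM, n=17 vehicle and 7 treated.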

[21] = system: SU-DHL-6 flank tumors; assay: SU-DHL-6 xenograft; format: in vivo
Method in brief: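 Female SCID mice, 8–10 weeks old. 2 × 10^6 SU-DHL-6 cells, washed in ice-cold PBS and mixed 1:1 with matrigel, injected s.c. into the right flank. At 60 mm3, mice pair-matched to vehicle (sterile water, 5.2% tween-80, 5.2% PEG-400) or 20 mg/kg test compound i.p. daily for 5 days. Weight and tumor volume measured twice weekly; mean ± SEM, n=8.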

[22] = Single-dose maximum tolerated dose study; format: in vivo; details: for tolerability, single dose: five female CD-1 mice
[23] = system: OCI-Ly3 xenograft; assay: OCI-Ly3 xenograft; format: in vivo
Method in brief: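 Female SCID mice, 8–10 weeks old. 10 × 10^6 OCI-Ly3 cells, washed in ice-cold PBS and mixed 1:1 with matrigel, implanted s.c. in the flank. Tumors dissected at 500 mm3, dissociated, and 1 × 10^6 serially transplanted cells implanted s.c. At ≥50 mm3, mice pair-matched to vehicle or 40 mg/kg i.p. twice weekly. Weight and tumor volume monitored twice weekly; n=8; two-way ANOVA.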

[24] = system: engrafted B16 murine melanoma cells; details: 10 mg/kg daily i.p. or p.o.; cited from earlier work

Sequence of p97 (P55072 whole entry): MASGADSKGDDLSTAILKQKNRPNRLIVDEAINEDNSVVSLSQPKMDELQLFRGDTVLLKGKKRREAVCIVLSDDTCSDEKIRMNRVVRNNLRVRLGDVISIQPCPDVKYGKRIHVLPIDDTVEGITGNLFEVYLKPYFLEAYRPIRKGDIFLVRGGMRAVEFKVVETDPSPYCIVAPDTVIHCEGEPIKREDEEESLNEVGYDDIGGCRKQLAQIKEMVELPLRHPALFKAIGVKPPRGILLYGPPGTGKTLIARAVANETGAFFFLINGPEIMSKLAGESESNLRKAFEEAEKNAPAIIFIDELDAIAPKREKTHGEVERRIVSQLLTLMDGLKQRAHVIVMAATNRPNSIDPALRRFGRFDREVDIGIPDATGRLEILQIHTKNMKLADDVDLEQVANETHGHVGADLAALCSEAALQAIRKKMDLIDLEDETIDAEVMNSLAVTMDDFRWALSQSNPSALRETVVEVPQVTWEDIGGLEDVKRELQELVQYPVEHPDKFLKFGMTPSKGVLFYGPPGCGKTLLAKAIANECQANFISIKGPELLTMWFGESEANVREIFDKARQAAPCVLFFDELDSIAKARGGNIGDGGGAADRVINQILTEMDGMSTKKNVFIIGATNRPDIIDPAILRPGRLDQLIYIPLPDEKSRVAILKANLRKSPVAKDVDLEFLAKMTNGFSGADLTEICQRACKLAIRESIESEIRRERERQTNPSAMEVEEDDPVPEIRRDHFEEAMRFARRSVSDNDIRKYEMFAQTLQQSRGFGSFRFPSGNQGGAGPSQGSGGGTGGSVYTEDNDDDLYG
Sequence of bacterial chaperonin GroEL (P0A6F5 whole entry): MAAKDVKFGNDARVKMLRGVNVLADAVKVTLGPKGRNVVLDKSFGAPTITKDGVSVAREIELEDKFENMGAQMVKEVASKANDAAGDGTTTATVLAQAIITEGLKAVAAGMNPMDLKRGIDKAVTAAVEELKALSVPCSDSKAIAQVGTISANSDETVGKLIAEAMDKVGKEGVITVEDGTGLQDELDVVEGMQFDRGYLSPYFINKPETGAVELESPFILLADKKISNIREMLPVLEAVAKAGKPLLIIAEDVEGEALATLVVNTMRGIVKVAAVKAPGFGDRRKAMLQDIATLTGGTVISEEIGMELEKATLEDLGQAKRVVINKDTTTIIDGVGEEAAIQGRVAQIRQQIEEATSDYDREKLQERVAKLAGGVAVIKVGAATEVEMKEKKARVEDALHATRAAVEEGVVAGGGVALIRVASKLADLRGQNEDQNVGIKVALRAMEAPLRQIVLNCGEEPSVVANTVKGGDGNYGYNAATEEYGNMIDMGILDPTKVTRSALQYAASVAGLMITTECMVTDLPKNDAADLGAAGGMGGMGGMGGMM
Sequence of eIF4A1 helicase activity (P60842 whole entry): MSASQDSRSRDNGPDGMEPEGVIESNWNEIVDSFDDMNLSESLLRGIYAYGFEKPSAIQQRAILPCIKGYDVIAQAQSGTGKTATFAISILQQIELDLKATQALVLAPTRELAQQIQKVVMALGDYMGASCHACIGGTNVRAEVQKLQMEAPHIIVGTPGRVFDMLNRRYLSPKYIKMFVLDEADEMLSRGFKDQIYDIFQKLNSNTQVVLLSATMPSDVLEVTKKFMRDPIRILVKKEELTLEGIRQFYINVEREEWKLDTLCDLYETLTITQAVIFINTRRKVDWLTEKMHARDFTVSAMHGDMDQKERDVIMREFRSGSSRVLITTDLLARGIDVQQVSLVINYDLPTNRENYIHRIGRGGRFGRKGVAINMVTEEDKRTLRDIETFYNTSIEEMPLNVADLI
Sequence of eIF4A1 (P60842 whole entry): as above
Sequence of DDX17 (Q92841 whole entry, species assumed): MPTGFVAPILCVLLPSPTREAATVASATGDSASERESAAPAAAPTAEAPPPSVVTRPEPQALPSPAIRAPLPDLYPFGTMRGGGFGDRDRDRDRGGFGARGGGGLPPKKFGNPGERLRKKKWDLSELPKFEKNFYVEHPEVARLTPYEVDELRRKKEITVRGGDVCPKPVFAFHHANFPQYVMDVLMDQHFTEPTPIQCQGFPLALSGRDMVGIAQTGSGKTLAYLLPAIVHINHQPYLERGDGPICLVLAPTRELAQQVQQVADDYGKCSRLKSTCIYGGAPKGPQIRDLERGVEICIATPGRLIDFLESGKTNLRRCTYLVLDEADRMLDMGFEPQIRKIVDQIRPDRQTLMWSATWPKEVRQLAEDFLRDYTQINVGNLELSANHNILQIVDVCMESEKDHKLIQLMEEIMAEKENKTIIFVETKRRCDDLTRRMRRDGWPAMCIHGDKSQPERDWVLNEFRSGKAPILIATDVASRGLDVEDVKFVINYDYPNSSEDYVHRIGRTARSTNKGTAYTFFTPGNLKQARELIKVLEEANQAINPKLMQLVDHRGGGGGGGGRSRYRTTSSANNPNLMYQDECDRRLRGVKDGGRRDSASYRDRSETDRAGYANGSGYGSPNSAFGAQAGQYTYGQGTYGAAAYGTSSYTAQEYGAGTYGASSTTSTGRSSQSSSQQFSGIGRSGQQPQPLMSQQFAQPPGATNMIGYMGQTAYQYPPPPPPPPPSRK
Sequence of eIF4A1-K238E (P60842 whole entry K238E): as the sequence (P60842 whole entry) above, with K238E counted along it
Sequence of eIF4A1-K82R (P60842 whole entry K82R): as the sequence (P60842 whole entry) above, with K82R counted along it
Sequence of human chaperone HSP70 (P0DMV8 whole entry): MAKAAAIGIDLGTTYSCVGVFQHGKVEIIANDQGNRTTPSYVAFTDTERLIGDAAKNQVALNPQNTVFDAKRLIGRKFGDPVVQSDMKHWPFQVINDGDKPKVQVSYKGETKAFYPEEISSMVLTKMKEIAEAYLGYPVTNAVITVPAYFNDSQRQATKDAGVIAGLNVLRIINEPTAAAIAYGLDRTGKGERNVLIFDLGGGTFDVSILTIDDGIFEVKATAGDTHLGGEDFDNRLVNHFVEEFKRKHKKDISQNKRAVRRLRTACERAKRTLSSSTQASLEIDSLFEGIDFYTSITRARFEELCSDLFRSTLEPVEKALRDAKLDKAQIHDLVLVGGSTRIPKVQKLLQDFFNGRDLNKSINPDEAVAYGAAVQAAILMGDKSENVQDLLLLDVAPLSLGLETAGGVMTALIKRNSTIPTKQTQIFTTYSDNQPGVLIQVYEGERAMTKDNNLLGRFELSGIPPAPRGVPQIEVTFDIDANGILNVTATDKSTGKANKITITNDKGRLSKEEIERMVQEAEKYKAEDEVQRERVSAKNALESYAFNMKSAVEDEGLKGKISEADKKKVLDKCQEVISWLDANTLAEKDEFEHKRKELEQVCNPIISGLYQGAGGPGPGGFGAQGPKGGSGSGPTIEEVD
Sequence of DDX3 (O00571 whole entry, species assumed): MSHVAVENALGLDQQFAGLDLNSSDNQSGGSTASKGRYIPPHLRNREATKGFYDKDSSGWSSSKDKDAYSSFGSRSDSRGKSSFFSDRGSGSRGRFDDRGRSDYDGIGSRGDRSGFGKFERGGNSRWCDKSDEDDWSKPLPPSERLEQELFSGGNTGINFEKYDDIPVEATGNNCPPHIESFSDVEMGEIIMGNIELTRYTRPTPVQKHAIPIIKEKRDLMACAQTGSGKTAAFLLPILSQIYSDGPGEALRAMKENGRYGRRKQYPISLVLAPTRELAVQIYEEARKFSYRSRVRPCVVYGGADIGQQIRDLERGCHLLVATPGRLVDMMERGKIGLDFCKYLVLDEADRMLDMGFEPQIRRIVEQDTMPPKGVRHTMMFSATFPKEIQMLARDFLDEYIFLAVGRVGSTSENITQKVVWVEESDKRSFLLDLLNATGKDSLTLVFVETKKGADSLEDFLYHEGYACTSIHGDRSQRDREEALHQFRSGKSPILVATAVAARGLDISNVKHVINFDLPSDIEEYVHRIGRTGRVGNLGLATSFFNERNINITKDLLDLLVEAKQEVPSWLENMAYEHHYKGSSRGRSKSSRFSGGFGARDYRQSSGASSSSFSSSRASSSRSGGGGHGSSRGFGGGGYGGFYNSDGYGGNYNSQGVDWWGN

For C=C1C[C@H](O)[C@H](Br)C(C)(C)[C@@]12CCC(C)=C(Cl)C2 [elatol], the IC50 [1] was 16.4 µM, the IC50 [2] was 85.5 ± 31.8 µM and the IC50 [3] was 34.2 ± 12.8 µM. For the same molecule, the “activity against ATP hydrolysis by GroEL” value [4] was “no activity”, the “activity against ATP hydrolysis by HSP70” value [5] was “no activity” and the “activity against ATP hydrolysis by p97” value [6] was “no activity”. For the same molecule, the “activity against ATP hydrolysis by DDX3” value [7] was “no activity”, the “activity against ATP hydrolysis by DDX17” value [8] was “no activity” and the “effect on eIF4A1 helicase activity” value [9] was “inhibition”. The “toxic concentration in the preliminary screen of cancer cell lines” value ([10]; preliminary screen) was “less than 1 μM”, the “fold less potent than silvestrol” value ([10]; sensitive tumor cells in vitro) was 5–10 fold and the “share of cell lines having IC50 < 1μM” value [11] was 37%. For the same molecule, the effect on proliferation [12] was “completely halted proliferation”, the “effect of ISRIB on elatol's toxicity” value ([13]; OCI-Ly3 cells, combination with 200 nM ISRIB) was “no effect” and the “effect of PERK inhibitor GSK2606414 on elatol's potency” value ([13]; annexin V staining, 24 hours, combination with PERKi) was “no significant reversal”. The apoptosis ([13]; by 24 hours, most sensitive DLBCL line) was “greater than 50%”, the “potency against normal PBMC relative to tumor lines” value [14] was “less potent” and the “protein synthesis measured by incorporation of OPP” value [15] was “global decline of protein synthesis”. For the same molecule, the polysome translation ([16]; 16 hours) was “complete elimination of polysome translation”, the polysome translation ([16]; two-hour treatment) was “moderately reduced polysome translation” and the “concentration at which mRNA reductions become significant” value [17] was 500 to 1000 nM. For the same molecule, the “concentration at which protein-expression changes begin” value [17] was 100 nM, the “type of effect on SNU-398 cells” value ([18]; 72-hour treatment) was “highly cytotoxic” and the LD50 ([18]; SNU-398, 72-hour treatment) was 219 nM. For the same molecule, the “activity against mTORC1 targets (phosphorylation of S6 and 4EBP1)” value ([19]; 200 nM rapamycin, 100 nM silvestrol, 1 μM elatol) was “no activity”, the ATF4 expression ([19]; SNU-398, 1 μM elatol) was “induced expression of the transcription factor ATF4” and the tolerability ([20]; 10 mg/kg daily x 5 days i.p.) was “neither 10 mg/kg nor 20 mg/kg resulted in signs of toxicity”. The “Day 5 complete blood counts versus vehicle” value ([20]; 20 mg/kg daily for 5 days) was “no differences”, the tolerability ([20]; 20 mg/kg daily x 5 days i.p.) was “neither 10 mg/kg nor 20 mg/kg resulted in signs of toxicity” and the tolerability ([20]; 30 mg/kg daily i.p., stopped after three days) was “weight loss and reduced animal activity”. The “time tumor growth was halted from the start of treatment” value ([21]; 20 mg/kg i.p. daily for 5 days, one cycle) was 12 days, the “tolerability in tumor-bearing mice” value ([21]; 20 mg/kg i.p. daily, first five-day cycle) was “weight loss and overt signs of toxicity” and the “tolerability, single dose” value ([22]; 50 mg/kg single i.p. dose) was “tolerated 50 mg/kg without issue”. The “tolerability, single dose” value ([22]; 65 mg/kg single i.p. dose) was “tolerated 65 mg/kg without issue”, the “mice dying or moribund requiring sacrifice” value ([22]; 80 mg/kg single i.p. dose, within five days) was 3/5 and the “mortality, single dose” value ([22]; 100 mg/kg single i.p. dose, within five days) was “all five animals in group 2 died”. For the same molecule, the “tolerated dose relative to silvestrol” value ([22]; CD-1, SCID, mouse, in vivo, 14 days) was ~ 100 x, the “tolerability in tumor-bearing mice” value ([23]; 40 mg/kg i.p. twice per week) was “well-tolerated” and the “tumor growth compared to vehicle-treated controls” value ([23]; 40 mg/kg i.p. twice per week, p=0.0117) was “significant reduction of tumor growth”. The “tolerability in tumor-bearing mice” value ([23]; single dose at 65 mg/kg, OCI-Ly3 engrafted SCID mice) was “morbidity and weight loss” and the antitumor activity [24] was “antitumor activity”.
